Data on 51 compounds can be found in PubChem BioAssay AID651576 (The Scripps Research Institute Molecular Screening Center, 2012).

Each structure is given as a SMILES string. Where “and” joins values, the source holds several entries; their conditions need not be identical. Identical values can stand only once. Calls of active or inactive are those of the source.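 The calls were made as follows: active = inhibition of at least 50%, averaged over three replicate wells; inactive = inhibition below 50%.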

In this experiment the test system is HCV core protein (core106) dimerization, Hepatitis C virus. The experiment is described as follows: HCV core106 dimerization inhibitors, late-stage follow-up, biochemical, AlphaScreen luminescence, single dose 15 µM, powder samples (AID 651576). To be noted: AlphaScreen GST/Flag-core106 dimerization, at 15 µM, stronger effect = higher value. In outline:
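Material: HCV core106 dimerization between GST-tagged and Flag-tagged core106 proteins / Amount: each tagged core106 protein at 150 nM / Buffer or medium: HEPES pH 7.5 with DTT and CHAPS / Incubation: protein preincubation 1 h at room temperature, 1 h per bead step / Detection: AlphaScreen luminescence / Controls: protein-only wells as 0% inhibition reference / Repeats: triplicate wells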
As to `Cc1ccc(Cc2c(C)nc3nc(SCC(=O)NCCN4CCCN(C(=O)c5ccc(F)cc5)CC4)nn3c2C)cc1`, the inhibition was < 50% (inactive).
With `Cc1ccc(Cc2c(C)nc3nc(SCC(=O)N4CCN(Cc5ccc(F)cc5)CC4)nn3c2C)cc1`, the inhibition was 10% (inactive).
With `Cc1ccc(Cc2c(C)nc3nc(SCC(=O)NCCN4CCN(Cc5ccc(F)cc5)CC4)nn3c2C)cc1`, the inhibition is 66%.
For `Cc1ccc(Cc2c(C)nc3nc(SCC(=O)N4CCN(C(=O)CSc5nc6nc(C)c(Cc7ccc(C)cc7)c(C)n6n5)CC4)nn3c2C)cc1`, the inhibition was 87%.
As for `CC(=O)N1CCN(CCNC(=O)CSc2nc3nc(C)c(Cc4ccc(C)cc4)c(C)n3n2)CC1`, the inhibition was < 50% (inactive).
`Cc1ccc(Cc2c(C)nc3nc(SCC(=O)Nc4ccccc4NC(=O)CSc4nc5nc(C)c(Cc6ccc(C)cc6)c(C)n5n4)nn3c2C)cc1`: the inhibition was 80%.
With `C#CCN1CCN(CCNC(=O)CSc2nc3nc(C)c(Cc4ccc(C)cc4)c(C)n3n2)CC1`, the inhibition was < 50% (inactive).
For the compound `Cc1ccc(Cc2c(C)nc3nc(SCC(=O)NCCN4CCCCCC4)nn3c2C)cc1`, the inhibition was 97% and 82%.
As for `CCN(CC)C(=O)CSc1nc2nc(C)c(Cc3ccc(C)cc3)c(C)n2n1`, the figure is 11% (inactive); as for `Cc1ccc(Cc2c(C)nc3nc(SCC(=O)NCCN4CCN(C(=O)c5ccc(F)cc5)CC4)nn3c2C)cc1`, < 50% (inactive); as for `Cc1ccc(Cc2c(C)nc3nc(SCC(=O)NCCN4CCN(Cc5ccc(Cl)cc5)CC4)nn3c2C)cc1`, 87%.
Regarding `Cc1cccc(Cc2c(C)nc3nc(SCC(=O)NC4CCN(C(=O)CSc5nc6nc(C)c(Cc7cccc(C)c7)c(C)n6n5)C4)nn3c2C)c1` (stereo unspecified), the inhibition was 80%.
As to `Cc1ccc(Cc2c(C)nc3nc(SCC(=O)NCCCNC(=O)CSc4nc5nc(C)c(Cc6ccc(C)cc6)c(C)n5n4)nn3c2C)cc1`, the inhibition is 96%.
On to `Cc1ccc(Cc2c(C)nc3nc(SCC(=O)N4CCN(Cc5ccc(C)cc5)CC4)nn3c2C)cc1`, for which the inhibition is 14% (inactive).
As to `CCCNC(=O)CSc1nc2nc(C)c(Cc3ccc(C)cc3)c(C)n2n1`, the inhibition is 38% (inactive).
To `Cc1nc2nc(SCC(=O)NCCN3CCOCC3)nn2c(C)c1Cc1ccc(Br)cc1` belongs < 50% (inactive).
In the case of `Cc1ccc(Cc2c(C)nc3nc(SCC(=O)NCCN4CCCN(S(C)(=O)=O)CC4)nn3c2C)cc1`, the inhibition is 53%.
For the compound `Cc1ccc(Cc2c(CCc3ccccc3)nc3nc(SCC(=O)NCCN4CCOCC4)nn3c2C)cc1`, the inhibition was 44% (inactive).
On to `Cc1ccc(Cc2c(C)nc3nc(SCC(=O)NCC[N+]4(C)CCOCC4)nn3c2C)cc1`, for which the inhibition was 46% (inactive).
For the compound `Cc1ccc(Cc2c(C)nc3nc(SCC(=O)NCCN4CCCN(C(=O)OC(C)(C)C)CC4)nn3c2C)cc1`, the inhibition is < 50% (inactive).
For the compound `Cc1ccc(Cc2c(C)nc3nc(SCC(=O)NCc4ccc(CNC(=O)CSc5nc6nc(C)c(Cc7ccc(C)cc7)c(C)n6n5)cc4)nn3c2C)cc1`, the inhibition is 89%.
`Cc1ccc(Cc2c(C)nc3nc(SCC(=O)N4CCOCC4)nn3c2C)cc1`: the inhibition was 13% (inactive).
Take `Cc1ccc(Cc2c(C)nc3nc(SCC(=O)NCCN4CCN(C(=O)C(C)C)CC4)nn3c2C)cc1`: the inhibition was < 50% (inactive).
Consider `Cc1ccc(Cc2c(C)nc3nc(SCC(=O)N4CCN(CCc5ccccc5)CC4)nn3c2C)cc1`, for which the inhibition was 41% (inactive).
For the compound `Cc1ccc(Cc2c(C)nc3nc(SCC(=O)NCCN4CCN(CCc5ccccc5)CC4)nn3c2C)cc1`, the inhibition is 65%.
In the case of `Cc1ccc(Cc2c(C)nc3nc(SCC(=O)NCCN(C)C)nn3c2C)cc1`, the inhibition is < 50% (inactive).
For the compound `Cc1nc2nc(SCC(=O)NCCCNC(=O)CSc3nc4nc(C)c(Cc5ccncc5)c(C)n4n3)nn2c(C)c1Cc1ccncc1`, the inhibition is < 50% (inactive).
To `Cc1ccc(Cc2c(C)nc3nc(SCC(=O)NCCN4CCSCC4)nn3c2C)cc1` belongs 79%; to `Cc1ccc(Cc2c(C)nc3nc(SCC(=O)NCCN4CCN(S(=O)(=O)c5ccc(C)cc5)CC4)nn3c2C)cc1`, < 50% (inactive); to `Cc1ccc(Cc2c(C)nc3nc(SCC(=O)NCCN4CCCN(C(=O)c5ccccc5)CC4)nn3c2C)cc1`, < 50% (inactive).
For the compound `Cc1ccc(Cc2c(C)nc3nc(SCC(=O)NCCCN4CCCCCC4)nn3c2C)cc1`, the inhibition was 16% (inactive).
Take `Cc1ccc(Cc2c(C)nc3nc(SCC(=O)NCCCCNC(=O)CSc4nc5nc(C)c(Cc6ccc(C)cc6)c(C)n5n4)nn3c2C)cc1`: the inhibition is 88%.
With `Cc1ccc(Cc2c(C)nc3nc(SCC(=O)NCCCCCNC(=O)CSc4nc5nc(C)c(Cc6ccc(C)cc6)c(C)n5n4)nn3c2C)cc1`, the inhibition is 78%.
Consider `Cc1ccc(Cc2c(C)nc3nc(SCC(=O)NCCN4CCN(Cc5ccccc5)CC4)nn3c2C)cc1`, for which the inhibition is 66%.
Regarding `Cc1ccc(Cc2c(C)nc3nc(SCC(=O)NCCC4=CCCCC4)nn3c2C)cc1`, the inhibition was 22% (inactive).
On to `Cc1ccc(Cc2c(C)nc3nc(SCC(=O)NCCN4CCCN(S(=O)(=O)c5ccccc5)CC4)nn3c2C)cc1`, for which the inhibition was 83%.
Regarding `Cc1ccc(Cc2c(C)nc3nc(SCC(=O)NCC4CCCCN4C(=O)CSc4nc5nc(C)c(Cc6ccc(C)cc6)c(C)n5n4)nn3c2C)cc1` (stereo unspecified), the inhibition was 93%.
For `Cc1ccc(Cc2c(C)nc3nc(SCC(=O)NCCN4CCCCC4)nn3c2C)cc1`, the inhibition is 56%.
As to `Cc1nc2nc(SCC(=O)NCCN3CCOCC3)nn2c(C)c1Cc1ccncc1`, the inhibition is -11% (inactive).
Regarding `Cc1ccc(Cc2c(C)nc3nc(SCC(=O)NCCCCCCNC(=O)CSc4nc5nc(C)c(Cc6ccc(C)cc6)c(C)n5n4)nn3c2C)cc1`, the inhibition was 88%.
To `Cc1nc2nc(SCC(=O)N(C)CCN3CCOCC3)nn2c(C)c1Cc1ccc(Br)cc1` belongs 12% (inactive); to `Cc1ccc(Cc2c(C)nc3nc(SCC(=O)NC4CCCCCCC4)nn3c2C)cc1`, 59%.
To `Cc1ccc(Cc2c(C)nc3nc(SCC(=O)N4CCN(C)CC4)nn3c2C)cc1` belongs 37% (inactive); to `Cc1ccc(Cc2c(C)nc3nc(SCC(=O)NCCN4CCCN(S(=O)(=O)c5ccc(C)cc5)CC4)nn3c2C)cc1`, 79%; to `Cc1cccc(Cc2c(C)nc3nc(SCC(=O)NCC(C)NC(=O)CSc4nc5nc(C)c(Cc6cccc(C)c6)c(C)n5n4)nn3c2C)c1` (stereo unspecified), 67%.
As for `Cc1ccc(Cc2c(C)nc3nc(SCC(=O)NCCNC(=O)CSc4nc5nc(C)c(Cc6ccc(C)cc6)c(C)n5n4)nn3c2C)cc1`, the inhibition was 52%.
Take `C=CCN1CCN(CCNC(=O)CSc2nc3nc(C)c(Cc4ccc(C)cc4)c(C)n3n2)CC1`: the inhibition is < 50% (inactive).
In the case of `Cc1ccc(Cc2c(C)nc3nc(SCC(=O)NCCC(C)C)nn3c2C)cc1`, the inhibition is 43% (inactive).
On to `Cc1nc2nc(SCC(=O)N3CCN(C(=O)CSc4nc5nc(C)c(Cc6ccc(Br)cc6)c(C)n5n4)CC3)nn2c(C)c1Cc1ccc(Br)cc1`, for which the inhibition is 25% (inactive).
For `Cc1ccc(Cc2c(C)nc3nc(SCC(=O)NC4CCCC(NC(=O)CSc5nc6nc(C)c(Cc7ccc(C)cc7)c(C)n6n5)C4)nn3c2C)cc1` (stereo unspecified), the inhibition is 98%.
As to `Cc1ccc(Cc2c(C)nc3nc(SCC(=O)NCCN4CCNCC4)nn3c2C)cc1`, the inhibition was 51%.
